Tests used:
[1] = organism: Homo sapiens; test: Experimentally determined perceived intensity of compound at a concentration of 2000 ppm (mean value); type: functional
Summary of the method: (§1)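 Trained human sensory panel of judges tasted aqueous solutions of the compound. Samples had to be ≥95 weight % pure (HPLC, proton titration, Karl Fischer), non-mutagenic in five Salmonella typhimurium strains with and without microsomal activation, and non-toxic in a single-oral-dose mouse test. Perceived intensity (Ip) was read from time–intensity curves at 4- or 6-s intervals and averaged. Outliers at the 95% level were rejected by t-value. Values reported as mean (2Sm).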

[2] = organism: Homo sapiens; test: Number of taste judgments per compound; type: functional
[3] = organism: Homo sapiens; test: Percentage of judgments reporting an aftertaste at a concentration of 2000 ppm and character thereof; type: functional
Summary of the method: (§2)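 Trained judges tasted aqueous solutions of the compounds, which had to be ≥95 weight percent pure and to have passed mutagenicity and single oral dose toxicity screening. The value is the percentage of panel judgments reporting an aftertaste. Where given, its character is recorded as sweet, bitter or bitter-sweet.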

[4] = organism: Homo sapiens; test: Intensity calculated on a weight basis relative to an 85500 ppm sucrose solution at a concentration of 249 ppm (mean value); type: functional
Summary of the method: (§3)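 Trained human panel tasted aqueous solutions of purity-checked (≥95 weight percent) compounds cleared for mutagenicity and mouse oral toxicity. Weight-basis intensity I_w = perceived intensity × (85500 ppm sucrose / compound concentration in ppm). The mean is reported with 2S_m limits; data deviating excessively at 95% confidence were rejected by the t-value method.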

[5] = organism: Homo sapiens; test: Sour character at a concentration of 249 ppm (mean value); type: functional
[6] = organism: Homo sapiens; test: Bitter character at a concentration of 249 ppm (mean value); type: functional
Summary of the method: (§4)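 Trained human panel tasted aqueous solutions. Each judge reported whether there was an aftertaste and its character (sweet, bitter or bitter-sweet). The value is the percentage of judgments reporting a bitter aftertaste.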

[7] = organism: Homo sapiens; test: Experimentally determined perceived intensity of compound at a concentration of 249 ppm (mean value); type: functional; summary of the method: as §1
[8] = organism: Homo sapiens; test: Sweet / Bitter character at a concentration of 249 ppm (mean value); 97/3; type: functional
[9] = organism: Homo sapiens; test: Sweet character at a concentration of 249 ppm (mean value); type: functional
[10] = organism: Homo sapiens; test: Intensity calculated on a molar basis relative to a 0.25 M sucrose solution at a concentration of 249 ppm (mean value); type: functional
Summary of the method: (§5)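 Trained human judges tasted aqueous solutions of the test compound; compounds were first required to be ≥95 weight percent pure and free of mutagenicity (five Salmonella typhimurium strains, ± microsomal activation) and of single oral dose mouse toxicity. Molar intensity I_m = perceived intensity × (0.25 M sucrose / compound molar concentration). The mean is reported with 2S_m limits; outliers were rejected at 95% confidence by t-value.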

[11] = organism: Homo sapiens; test: Other taste character at a concentration of 249 ppm (mean value); type: functional
Summary of the method: (§6)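 Trained human sensory panel (Swartz method) tasted dilute aqueous solutions of the compounds, which had to be ≥95 weight percent pure and free of mutagenicity and toxicity. Taste character is reported as the mean value with 2S_m limits. Data deviating excessively at the 95% confidence level were rejected by the t-value method.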

[12] = organism: Homo sapiens; test: Salty character at a concentration of 249 ppm (mean value); type: functional
[13] = organism: Homo sapiens; test: Percentage of judgments reporting an aftertaste at a concentration of 249 ppm and character thereof; type: functional; summary of the method: as §2
[14] = organism: Homo sapiens; test: Sweet character at a concentration of 90 ppm (mean value); type: functional
[15] = organism: Homo sapiens; test: Experimentally determined perceived intensity of compound at a concentration of 90 ppm (mean value); type: functional; summary of the method: as §1
[16] = organism: Homo sapiens; test: Intensity calculated on a weight basis relative to an 85500 ppm sucrose solution at a concentration of 90 ppm (mean value); type: functional; summary of the method: as §3
[17] = organism: Homo sapiens; test: Bitter character at a concentration of 90 ppm (mean value); type: functional; summary of the method: as §4
[18] = organism: Homo sapiens; test: Intensity calculated on a molar basis relative to a 0.25 M sucrose solution at a concentration of 90 ppm (mean value); type: functional; summary of the method: as §5
[19] = organism: Homo sapiens; test: Sour character at a concentration of 90 ppm (mean value); type: functional
[20] = organism: Homo sapiens; test: Salty character at a concentration of 90 ppm (mean value); type: functional
[21] = organism: Homo sapiens; test: Other taste character at a concentration of 90 ppm (mean value); type: functional; summary of the method: as §6
[22] = organism: Homo sapiens; test: Percentage of judgments reporting an aftertaste at a concentration of 90 ppm and character thereof; type: functional
[23] = organism: Homo sapiens; test: Sweet / Bitter character at a concentration of 90 ppm (mean value); 91/9
[24] = organism: Homo sapiens; test: Sweet character at a concentration of 252 ppm (mean value); type: functional; summary of the method: as §6
[25] = organism: Homo sapiens; test: Sour character at a concentration of 252 ppm (mean value); type: functional; summary of the method: as §6
[26] = organism: Homo sapiens; test: Percentage of judgments reporting an aftertaste at a concentration of 252 ppm and character thereof; type: functional; summary of the method: as §2
[27] = organism: Homo sapiens; test: Intensity calculated on a weight basis relative to an 85500 ppm sucrose solution at a concentration of 252 ppm (mean value); type: functional; summary of the method: as §3
[28] = organism: Homo sapiens; test: Experimentally determined perceived intensity of compound at a concentration of 252 ppm (mean value); type: functional; summary of the method: as §1
[29] = organism: Homo sapiens; test: Bitter character at a concentration of 252 ppm (mean value); type: functional; summary of the method: as §4
[30] = organism: Homo sapiens; test: Sweet / Bitter character at a concentration of 252 ppm (mean value); 6/94; type: functional
[31] = organism: Homo sapiens; test: Intensity calculated on a molar basis relative to a 0.25 M sucrose solution at a concentration of 252 ppm (mean value); type: functional; summary of the method: as §5
[32] = organism: Homo sapiens; test: Salty character at a concentration of 252 ppm (mean value); type: functional; summary of the method: as §6
[33] = organism: Homo sapiens; test: Other taste character at a concentration of 252 ppm (mean value); type: functional; summary of the method: as §6
[34] = organism: Homo sapiens; test: Sour character at a concentration of 250 ppm (mean value); type: functional; summary of the method: as §6
[35] = organism: Homo sapiens; test: Intensity calculated on a weight basis relative to an 85500 ppm sucrose solution at a concentration of 250 ppm (mean value); type: functional; summary of the method: as §3
[36] = organism: Homo sapiens; test: Bitter character at a concentration of 250 ppm (mean value); type: functional; summary of the method: as §4
[37] = organism: Homo sapiens; test: Experimentally determined perceived intensity of compound at a concentration of 250 ppm (mean value); type: functional; summary of the method: as §1
[38] = organism: Homo sapiens; test: Sweet / Bitter character at a concentration of 250 ppm (mean value); 69/31; type: functional
[39] = organism: Homo sapiens; test: Sweet character at a concentration of 250 ppm (mean value); type: functional; summary of the method: as §6
[40] = organism: Homo sapiens; test: Intensity calculated on a molar basis relative to a 0.25 M sucrose solution at a concentration of 250 ppm (mean value); type: functional; summary of the method: as §5
[41] = organism: Homo sapiens; test: Salty character at a concentration of 250 ppm (mean value); type: functional; summary of the method: as §6
[42] = organism: Homo sapiens; test: Other taste character at a concentration of 250 ppm (mean value); type: functional; summary of the method: as §6
[43] = organism: Homo sapiens; test: Percentage of judgments reporting an aftertaste at a concentration of 250 ppm and character thereof; type: functional; summary of the method: as §2

**Q.** Which IP [1] does the source give for COc1ccc(/C=C/C(=O)c2ccc(OCC(=O)[O-])cc2O)cc1O.[Na+] here?
**A.** Its IP is 0.

**Q.** What about the Judgments [2] of the same compound?
**A.** The Judgments was 1.

**Q.** With CNc1ccc(CCC(=O)c2c(O)cc(OCC(=O)[O-])cc2O)cc1O.[Na+] as the compound, how does the IP [1] read?
**A.** The IP was 0.

**Q.** What about the Judgments [2] of the same compound?
**A.** Its Judgments is 1.

**Q.** What about the Judgments [3] of the same compound?
**A.** Its Judgments is 0.

**Q.** What does the source list for COc1ccc(CCC(=N)c2c(O)cc(OCC(=O)[O-])cc2O)cc1O.[Na+]?
**A.** IP [1]: 0; Judgments [2]: 1; Judgments [3]: 0

**Q.** How did the IW [4] turn out when COc1ccc(CCC(=O)c2c(O)cc(OCC(=O)CC(=O)[O-])cc2O)cc1O.[Na+] was run?
**A.** The IW was 310.

**Q.** What about the Taste character [5] of the same compound?
**A.** The Taste character was 0.

**Q.** What about the Taste character [6] of the same compound?
**A.** The Taste character was 3.

**Q.** And the IP [7]?
**A.** Its IP is 0.89.

**Q.** What about the Taste character [8] of the same compound?
**A.** The Taste character was 97.

**Q.** And the Judgments [2]?
**A.** The Judgments was 24.

**Q.** And the Taste character [9]?
**A.** Its Taste character is 85.

**Q.** And the IM [10]?
**A.** Its IM is 380.

**Q.** And the Taste character [11]?
**A.** The Taste character was 12.

**Q.** What about the Taste character [12] of the same compound?
**A.** The Taste character was 0.

**Q.** What about the Judgments [13] of the same compound?
**A.** Its Judgments is 100.

**Q.** Which Taste character [14] does the source give for COc1ccc(CCC(=O)c2c(O)cc(O)cc2O)cc1O here?
**A.** The Taste character was 83.

**Q.** And the IP [15]?
**A.** Its IP is 0.89.

**Q.** And the IW [16]?
**A.** The IW was 850.

**Q.** And the Taste character [17]?
**A.** Its Taste character is 8.

**Q.** And the IM [18]?
**A.** The IM was 750.

**Q.** What about the Taste character [19] of the same compound?
**A.** Its Taste character is 0.

**Q.** And the Judgments [2]?
**A.** Its Judgments is 10.

**Q.** And the Taste character [20]?
**A.** The Taste character was 5.

**Q.** What about the Taste character [21] of the same compound?
**A.** The Taste character was 4.

**Q.** And the Judgments [22]?
**A.** Its Judgments is 70.

**Q.** And the Taste character [23]?
**A.** The Taste character was 91.

**Q.** Which IP [1] does the source give for COc1ccc(CNC(=O)c2c(O)cc(OCC(=O)[O-])cc2O)cc1O.[Na+] here?
**A.** The IP was 0.

**Q.** What about the Judgments [2] of the same compound?
**A.** The Judgments was 1.

**Q.** And the Judgments [3]?
**A.** The Judgments was 0.

**Q.** Which results are given for COc1ccc(CCC(=O)c2c(O)cc(OCC(=O)[O-])cc2O)cc1N.[Na+]?
**A.** Taste character [24]: 5; Taste character [25]: 0; Judgments [26]: 58; IW [27]: 200; IP [28]: 0.08; Taste character [29]: 79; Judgments [2]: 12; Taste character [30]: 6; IM [31]: 230; Taste character [32]: 1; Taste character [33]: 15

**Q.** COc1ccc(CCC(=O)c2c(O)cc(OC(CCCO)C(=O)[O-])cc2O)cc1O.[Na+] (stereo not given) was tested. Which Taste character [34] did it give?
**A.** Its Taste character is 0.

**Q.** What about the IW [35] of the same compound?
**A.** The IW was 34.

**Q.** And the Taste character [36]?
**A.** The Taste character was 31.

**Q.** What about the IP [37] of the same compound?
**A.** Its IP is 0.1.

**Q.** What about the Judgments [2] of the same compound?
**A.** Its Judgments is 4.

**Q.** What about the Taste character [38] of the same compound?
**A.** The Taste character was 69.

**Q.** And the Taste character [39]?
**A.** Its Taste character is 69.

**Q.** What about the IM [40] of the same compound?
**A.** Its IM is 43.

**Q.** And the Taste character [41]?
**A.** The Taste character was 0.

**Q.** What about the Taste character [42] of the same compound?
**A.** Its Taste character is 0.

**Q.** What about the Judgments [43] of the same compound?
**A.** The Judgments was 0.

From ChEMBL document CHEMBL1121813, “Dihydrochalcone sweeteners. A study of the atypical temporal phenomena” (1981)
